{"data": "Experimental data collected from several papers", "target": "Tyrosine-protein kinase ZAP-70 (ZAP70, Homo sapiens, UniProt P43403)", "Sequence (P43403 1-619, as in one of the studies)": "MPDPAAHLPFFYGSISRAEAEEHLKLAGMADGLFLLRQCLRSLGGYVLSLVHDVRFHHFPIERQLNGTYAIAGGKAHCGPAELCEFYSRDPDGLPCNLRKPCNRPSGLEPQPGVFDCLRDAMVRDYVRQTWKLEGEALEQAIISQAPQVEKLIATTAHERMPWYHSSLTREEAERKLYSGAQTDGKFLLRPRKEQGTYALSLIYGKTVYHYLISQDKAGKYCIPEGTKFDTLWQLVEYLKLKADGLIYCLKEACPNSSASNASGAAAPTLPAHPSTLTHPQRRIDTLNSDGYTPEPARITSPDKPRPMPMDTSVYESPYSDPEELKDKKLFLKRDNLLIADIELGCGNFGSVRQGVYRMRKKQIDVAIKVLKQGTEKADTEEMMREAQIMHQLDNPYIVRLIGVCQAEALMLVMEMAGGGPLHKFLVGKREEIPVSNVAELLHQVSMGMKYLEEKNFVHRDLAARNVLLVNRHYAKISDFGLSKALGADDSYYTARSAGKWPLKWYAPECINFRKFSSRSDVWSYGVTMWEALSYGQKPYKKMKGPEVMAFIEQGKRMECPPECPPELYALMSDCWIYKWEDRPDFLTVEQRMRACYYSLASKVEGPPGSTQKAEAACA", "note": "Lines come from different studies, so protocols differ."}
{"SMILES": "CNC(=O)[C@@H]1CC[C@@H](n2c(-c3ccc4cnccc4c3)nc3ccc(C(=O)NCc4cccc(C(N)=O)c4)cc32)C1", "observed": "binding", "technique": "competition with immobilised ligand", "concentration": "1 µM", "remaining binding [%]": 100}
{"SMILES": "Cc1cnc(Nc2ccc(C(=O)N3CCC(N4CCCC4)CC3)cc2)nc1-c1cc2ccccc2s1", "observed": "binding", "technique": "competition with immobilised ligand", "concentration": "1 µM", "remaining binding [%]": 46}
{"SMILES": "CCN1CCN(Cc2ccc(C(=O)Nc3ccc(C)c(Oc4ccc5c(c4)CC(=O)N5)c3)cc2C(F)(F)F)CC1", "observed": "binding", "technique": "competition with immobilised ligand", "concentration": "1 µM", "remaining binding [%]": 100}
{"SMILES": "O=C(NCCCN1CCOCC1)c1ccc(Nc2ncc(Cl)c(-c3ccc(Cl)s3)n2)cc1", "observed": "binding", "technique": "competition with immobilised ligand", "concentration": "1 µM", "remaining binding [%]": 88}
{"SMILES": "N#Cc1ccccc1CSc1nnc2c(n1)[nH]c1ccccc12", "observed": "binding", "technique": "competition with immobilised ligand", "concentration": "10 µM", "remaining binding [%]": 78}
{"SMILES": "FC(F)(F)Oc1cccc(-c2cnc3ccc(-c4ccncc4)nn23)c1", "observed": "binding", "technique": "competition with immobilised ligand", "concentration": "5 µM", "remaining binding [%]": 69}
{"SMILES": "N[C@H]1CCN(c2nccc(-c3cnn4ncccc34)n2)C1", "observed": "binding", "concentration": "1 µM", "remaining binding [%]": 100}
{"SMILES": "C[C@@H]1CN(c2ccc3ncc(-c4ccc5[nH]nc(C6CC6)c5c4)n3n2)C[C@H](C)O1", "observed": "binding", "technique": "competition with immobilised ligand", "concentration": "0.5 µM", "remaining binding [%]": 100}
{"SMILES": "CN(C)c1ncc(F)c(-c2cnn3ncccc23)n1", "observed": "binding", "concentration": "1 µM", "remaining binding [%]": 79}
{"SMILES": "CNCc1ccccc1-c1csc([C@@H](C)Nc2nc(C)nc3cc(OC)c(OC)cc23)c1", "observed": "cell-free assay", "technique": "competition with immobilised ligand", "concentration": "1 µM", "remaining binding [%]": 87}
{"SMILES": "CN(CCCC(F)(F)F)c1nccc(-c2cnn3ncccc23)n1", "observed": "binding", "concentration": "1 µM", "remaining binding [%]": 100}
{"SMILES": "c1cncc(-c2cccc(Nc3nccc(NC4CCCCC4)n3)c2)c1", "observed": "binding", "technique": "competition with immobilised ligand", "concentration": "10 µM", "remaining binding [%]": 91}
{"SMILES": "O=C(NCC1CCOCC1)c1n[nH]cc1NC(=O)c1c(F)cccc1F", "observed": "binding", "technique": "competition with immobilised ligand", "concentration": "1 µM", "remaining binding [%]": 100}
{"SMILES": "CN(C)c1nccc(-c2cnn3ncccc23)n1", "observed": "binding", "concentration": "1 µM", "remaining binding [%]": 72}
{"SMILES": "O=C(NCc1ncc(C(F)(F)F)cc1Cl)c1ccc2c(c1)C1(CCS(=O)(=O)CC1)[C@@H](C1CC1)N2S(=O)(=O)c1ccc(F)cc1", "observed": "cell-free assay", "technique": "competition with immobilised ligand", "concentration": "1 µM", "remaining binding [%]": 72}
{"SMILES": "C[C@@H](c1ccc(-n2cnc3c(N)ncnc32)cc1)N1CCc2nn(C)c(Cc3ccccc3)c2C1=O", "observed": "binding", "technique": "competition with immobilised ligand", "concentration": "0.1 µM", "remaining binding [%]": 94}
{"SMILES": "CCOC(=O)c1cc2cc(-c3cc(C(=O)NCc4ccc(C(=O)O)cc4)nn3C)ccc2[nH]1", "observed": "cell-free assay", "technique": "competition with immobilised ligand", "concentration": "0.1 µM", "remaining binding [%]": 98}
{"SMILES": "C[C@@H]1CCN(c2nccc(-c3cnn4ncccc34)n2)C1", "observed": "binding", "concentration": "1 µM", "remaining binding [%]": 75}
{"SMILES": "O=C(O)[C@H]1[C@H](Cn2nnc3ccccc3c2=O)CC[C@@H]1C(=O)c1ccc(OCCC2CCOCC2)cc1", "observed": "cell-free assay", "technique": "competition with immobilised ligand", "concentration": "1 µM", "remaining binding [%]": 100}
{"SMILES": "COc1ccnn2ncc(-c3ccnc(N(C)C)n3)c12", "observed": "binding", "concentration": "1 µM", "remaining binding [%]": 86}
{"SMILES": "C[C@@H](c1cccc(C#N)c1)n1cc(Cl)cc(C(N)=O)c1=N", "observed": "cell-free assay", "technique": "competition with immobilised ligand", "concentration": "1 µM", "remaining binding [%]": 84}
{"SMILES": "CC1CCCN1c1nccc(-c2cnn3ncccc23)n1 (centres unmarked)", "observed": "binding", "concentration": "1 µM", "remaining binding [%]": 100}
{"SMILES": "Cc1cc(-n2nc(Cc3cc(F)cc(C(F)(F)F)c3)nc2C)ccc1C(N)=O", "observed": "cell-free assay", "technique": "competition with immobilised ligand", "concentration": "1 µM", "remaining binding [%]": 82}
{"SMILES": "C=CC(=O)N1CCC(C(=O)NCC(=O)N2CCN(c3nc(-c4cnc(N)nc4C(F)F)nc(N4CCOCC4)n3)CC2)CC1", "observed": "binding", "technique": "competition with immobilised ligand", "concentration": "1 µM", "remaining binding [%]": 100}
{"SMILES": "O=C(c1ccc(Nc2ncc(Cl)c(-c3ccc(Cl)s3)n2)cc1)N1CCC(N2CCCC2)CC1", "observed": "binding", "technique": "competition with immobilised ligand", "concentration": "1 µM", "remaining binding [%]": 23}
{"SMILES": "Cc1nc(N2CC[C@@H](O)C2)ncc1-c1cc(C(F)(F)F)cc2[nH]ncc12", "observed": "binding", "technique": "competition with immobilised ligand", "concentration": "1 µM", "remaining binding [%]": 65}
